MT stabilize HCS = microtubule stabilization, imaging screen; HeLa tubulin immunostaining HCS, 24 h; share of cells brighter than vehicle mean+2SD; % tubulin-high responders, % at 10 µM; 0.83% of 200,000 active;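 active = plate Z-score above 3 for both tubulin-high and condensed-nucleus cell shares, with cell loss under 80%, at 10 µM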;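 note: anti alpha tubulin signal scored within the nucleus-defined area of each cell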
Pf gametocyte = inhibitors of late stage P. falciparum gametocyte viability | inhibition, % at 10.9 µM | P. falciparum stage V gametocytes, ATP luminescence, 24 h | 0.065% of 150,000 active;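 active = inhibition above the mean plus 3 SD of compounds within the control limits, set per campaign, cut at about 38% in these data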;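 note: 0% = DMSO wells and 100% = medium only without gametocytes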
bCat nuc transl = beta-catenin nuclear translocation modulation; HeLa beta-catenin nuclear translocation, immunofluorescence imaging; nuclear translocation activity, % at 5 µM; 0.3% of 190,000 active;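 active = nuclear translocation activity above 50% at 5 µM, with a well cell count of 50 or more; inconclusive = wells under 50 cells across six images, flagged as toxic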;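 note: per-cell ratio of nuclear to cytoplasmic median beta-catenin stain intensity; plate controls were DMSO negative control for no effect and GSK-3 inhibitor IX positive control for full effect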
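Read-out: Nuclear/cytoplasmic beta-catenin signal ratio, % activation | Assay system: Human HeLa cell line | Times: 24 h compound exposure at 37°C, 5% CO2 | Signal: Fluorescence imaging of beta-catenin antibody stain plus DAPI | Dosing: 5 µM primary, 0.02–20 µM confirmation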
WT yeast gro inh = growth inhibition of WT yeast, mitochondrial fusion screen; mitochondrial fusion phenotypic screen, WT strain; inhibition, % at 10 µM; 2.1% of 190,000 active; in the data active = inhibition above about 58%; tested in S. cerevisiae
KCC2 mod = modulates chloride dependent transport by human KCC2 | Q9H2X9 | KCC2 cells, thallium flux FluoZin-2 fluorescence | 2.2% of 190,000 active | B-score of Tl+ flux slope (higher = more flux/activation; lower = inhibition) at 10 µM;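 active = thallium flux slope and its plate-corrected score both differing from the plate sample mean at a set confidence after two filtering rounds, in either direction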;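 note: slope of fluorescence scaled to starting intensity during 10 to 20 s after thallium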
Target sequence (Q9H2X9 whole entry, looked up): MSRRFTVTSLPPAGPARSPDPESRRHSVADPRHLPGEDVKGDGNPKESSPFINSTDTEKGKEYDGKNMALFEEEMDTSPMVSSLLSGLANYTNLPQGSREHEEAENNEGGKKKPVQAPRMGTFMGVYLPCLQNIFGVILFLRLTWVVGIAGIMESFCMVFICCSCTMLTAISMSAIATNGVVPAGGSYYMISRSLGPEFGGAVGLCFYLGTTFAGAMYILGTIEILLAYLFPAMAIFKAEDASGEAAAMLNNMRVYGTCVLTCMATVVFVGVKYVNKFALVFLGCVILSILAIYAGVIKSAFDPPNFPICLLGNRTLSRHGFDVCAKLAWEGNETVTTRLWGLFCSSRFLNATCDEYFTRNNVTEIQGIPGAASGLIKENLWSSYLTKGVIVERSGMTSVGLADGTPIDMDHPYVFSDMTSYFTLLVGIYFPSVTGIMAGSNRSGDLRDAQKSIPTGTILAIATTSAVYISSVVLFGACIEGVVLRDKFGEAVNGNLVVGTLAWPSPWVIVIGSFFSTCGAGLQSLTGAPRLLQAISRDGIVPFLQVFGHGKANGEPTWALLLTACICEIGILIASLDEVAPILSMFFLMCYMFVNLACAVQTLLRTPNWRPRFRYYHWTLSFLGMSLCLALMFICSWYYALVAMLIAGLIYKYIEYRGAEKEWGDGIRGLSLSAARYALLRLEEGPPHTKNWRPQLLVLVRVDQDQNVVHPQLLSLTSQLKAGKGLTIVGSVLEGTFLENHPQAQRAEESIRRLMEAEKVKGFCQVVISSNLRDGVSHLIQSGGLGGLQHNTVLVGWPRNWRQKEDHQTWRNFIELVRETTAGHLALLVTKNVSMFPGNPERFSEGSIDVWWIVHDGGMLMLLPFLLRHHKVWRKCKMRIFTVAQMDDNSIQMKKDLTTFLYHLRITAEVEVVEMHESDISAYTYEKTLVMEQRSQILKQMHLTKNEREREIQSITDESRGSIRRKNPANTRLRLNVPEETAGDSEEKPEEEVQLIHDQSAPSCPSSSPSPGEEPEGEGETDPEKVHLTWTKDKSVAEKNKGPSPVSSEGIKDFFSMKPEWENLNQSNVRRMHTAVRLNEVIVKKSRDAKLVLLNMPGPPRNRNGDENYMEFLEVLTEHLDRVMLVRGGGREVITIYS
KCC2 sec1 = KCC2 (human) modulation, secondary assay; 15% of 3,700 active; HEK293-KCC2, thallium flux, FluoZin2 fluorescence; stronger effect = higher value; shares compounds with KCC2 mod; normalised thallium flux (F/F0 slope) at 10 µM;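 active = thallium flux slope above the same plate's solvent-only control mean plus 3 SD; inconclusive = the two replicate wells disagree; inactive = no significant difference from solvent-only control wells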
KCC2 bumet counter = bumetanide-insensitive thallium flux in KCC2 cells with ouabain, counter-screen; shares compounds with KCC2 mod; HEK293-KCC2 + bumetanide/ouabain, thallium flux FluoZin2; stronger effect = higher value; normalized thallium flux at 10 µM; 49% of 3,700 active; AID 1714;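 active = thallium entry rate above the same plate's blocked-transporter control wells by more than 3 SD; inconclusive = the two repeat wells disagree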;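 note: raw slope of fluorescence over initial fluorescence between 10 and 20 s after thallium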
KCC2 secondary2 = KCC2 (human) modulation, second secondary assay; shares compounds with KCC2 mod; HEK293-KCC2, thallium flux FluoZin2 fluorescence; actives lie on both sides; F/F0 rise rate, 10–20 s post-thallium; normalized thallium flux at 10 µM; 23% of 3,700 active; AID 1715;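 active = thallium flux slope more than 3 SD above or below the plate's solvent-only control mean, mostly below; inconclusive = the two repeat wells disagreed; inactive = no significant shift from solvent-only controls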;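 note: raw slope with 0.1% DMSO as baseline and bumetanide as block control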
HEK counter1 = acts in parental HEK cells, KCC2 counter-screen. 46% of 3,700 active. HEK293 parental cells, thallium flux FluoZin2, ouabain; baseline-ratio fluorescence slope, 10–20 s after thallium. thallium flux rate (normalised fluorescence) at 10 µM. AID 1716. shares compounds with KCC2 mod;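 active = thallium flux rate significantly above the same plate's solvent-only control wells, beyond their mean plus 3 SD; inconclusive = the two replicate wells gave conflicting results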
KCC2 retest ouab = modulates human KCC2 on retest with ouabain; shares compounds with KCC2 mod; HEK293-KCC2, thallium flux FluoZin2 fluorescence; bidirectional: low = inhibitor, high = activator; raw Tl+ flux slope (below DMSO = inhibition, above = activation) at 10 µM; 48% of 3,700 active;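 active = thallium flux slope beyond 3 SD from same-plate DMSO control mean in most replicates, usually higher, sometimes lower; inconclusive = repeat tests gave conflicting results; inactive = no significant difference from controls in most replicates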;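 note: slope of initial-normalized fluorescence between seconds 10 and 20 after thallium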
HEK293 Tl flux2 = parental HEK flux effect, counter-screen 2; shares compounds with KCC2 mod; HEK293 parental, thallium flux FluoZin-2 fluorescence slope; thallium flux slope at 10 µM; 33% of 3,700 active;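 active = thallium flux slope above the same plate's solvent-control mean plus 3 SD in both duplicate wells; inconclusive = duplicate wells that disagreed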;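 note: run without ouabain in cells lacking the KCC2 cotransporter; slope of fluorescence scaled to its starting value between 10 and 20 s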
* hit, by the source's call; ? = inconclusive; nt = no result shown. Only some compounds are listed: those with a hit (about 4% of all), similar ones and a draw of the others.

SMILES	MT stabilize HCS	Pf gametocyte	bCat nuc transl	WT yeast gro inh	KCC2 mod	KCC2 sec1	KCC2 bumet counter	KCC2 secondary2	HEK counter1	KCC2 retest ouab	HEK293 Tl flux2
CN=c1scc(-c2ccccc2F)n1/N=C/c1ccc(O)c(O)c1O	5.2	-8.5	-2.1	39.0	-0.346	nt	nt	nt	nt	nt	nt
O=C(COC(=O)Cn1cnc2ccccc2c1=O)Nc1ccccc1Sc1ccc(Cl)cc1	3.0	-4.0	0.7	19.5	-0.611	nt	nt	nt	nt	nt	nt
C=CCn1c(=S)[nH]c2sccc2c1=O	5.0	8.9	-3.0	-7.4	7.77*	0.00678	0.0147*	0.0357	0.0166*	?	0.0192*
COCCN1C(=O)C(O)=C(C(=O)c2ccco2)C1c1cccc(Oc2ccccc2)c1 (stereo not given)	2.1	nt	3.1	7.1	-6.94*	0.00898	0.00577	?	0.00631*	0.0165*	0.0103
CCCCn1c(N2CCC(Cc3ccccc3)CC2)nc2c1c(=O)[nH]c(=O)n2C	1.2	-7.8	-0.7	67.7*	-4.85*	0.00732	0.00524	0.0354	?	?	0.0115
COCCCNC(=O)C(C#N)c1nc2ccccc2nc1N1CCCC1 (stereo not given)	4.3	nt	nt	nt	-1.14	?	-0.000272*	0.0193*	0.00528*	0.0125*	?
COc1cc(Br)c(C2C(C#N)=C(N)Oc3n[nH]c(-c4cccnc4)c32)cc1OC (stereo not given)	1.3	nt	-6.8	-1.6	1.32	nt	nt	nt	nt	nt	nt
CCOC(=O)N1CCN(c2c(NCc3ccc(F)cc3)c(=O)c2=O)CC1	nt	4.1	45.5	nt	-0.737	nt	nt	nt	nt	nt	nt
CC(=O)c1c(CC(=O)O)[nH]n(-c2nc3ccccc3s2)c1=O	1.7	5.2	-14.0	nt	1.44	nt	nt	nt	nt	nt	nt
COc1ccc(CP(=O)(c2ccccc2)c2ccccc2)cc1	nt	13.7	nt	nt	nt	nt	nt	nt	nt	nt	nt
CCCn1c(=S)[nH]c2cc(OC)c(OC)cc2c1=O	1.4	nt	-0.3	-4.0	10.5*	0.0134*	0.0215*	0.0335	?	?	?
CCc1cc(C(=O)N2CCCC(CNC(=O)c3ccc(-c4ccccc4)cc3)C2)no1 (stereo not given)	2.8	27.1	1.6	14.1	nt	0.00809	0.00655	0.0275*	0.00639	0.0138*	0.0105
Cc1ccc(/C(N)=N/OC(=O)C23CC4CC(CC(C4)C2)C3)cc1	2.5	nt	0.2	53.7	-0.808	nt	nt	nt	nt	nt	nt
COc1cccc(NC(=S)/C(=C(\[O-])c2cc(C)n(-c3ccccc3F)c2C)[n+]2ccc(N(C)C)cc2)c1	5.5	nt	-0.7	4.5	-2	nt	nt	nt	nt	nt	nt
COc1ccc(OC)c(CN2CCN(c3ccccc3OC)CC2)c1	4.4	0.7	-1.9	17.1	8.77*	0.00583	0.00509	0.0307	0.0081	0.0193	0.0111
CCN(C(=S)NC(=O)CCc1ccccc1)c1ccccc1	4.4	18.9	nt	11.6	4.66*	?	0.0505*	0.0339	0.0173*	0.0417*	0.0128*
CC(/C=C/c1ccc2c(c1)OCO2)=N/NC(=O)c1ccncc1	nt	-16.1	0.2	nt	1.04	nt	nt	nt	nt	nt	nt
Cc1ccc(S(=O)(=O)N2CCCC2C(=O)Nc2nc3c(s2)CCCC3)cc1 (stereo not given)	2.8	7.5	-0.3	5.5	-3.17*	0.00781	0.00533	0.0347	0.00677	0.0161*	0.0108
S=C(Nc1ccccc1)Nc1ccc(Br)cc1	nt	8.9	-2.0	nt	0.546	nt	nt	nt	nt	nt	nt
COc1ccc(C(=O)CSc2nnc(CN3CCCC3)n2-c2ccc(F)cc2)c(OC)c1	1.8	nt	1.2	8.9	-0.999	nt	nt	nt	nt	nt	nt
Oc1oc(-c2ccccc2)nc1/C=N/c1nccs1	2.0	nt	-1.0	-9.4	14.4*	0.0161*	0.0822*	0.0324	0.0167*	0.0439*	0.0117*
Fc1ccc(NC(=S)N2CCn3cccc3C2c2cccnc2)cc1 (stereo not given)	3.3	4.5	-0.1	-6.4	0.154	nt	nt	nt	nt	nt	nt
NS(=O)(=O)c1ccc(NNC(=O)c2ccccc2C(=O)O)cc1	nt	-35.8	-0.4	nt	-0.437	nt	nt	nt	nt	nt	nt
Cc1ccc(/C=N/n2c(-c3ccc(Cl)cc3)n[nH]c2=S)o1	nt	17.4	-0.3	nt	7.94*	0.0157*	0.0349*	0.0377	0.0115*	0.0258	?
C=CCNC(=S)NC(=O)c1csc([N+](=O)[O-])c1	nt	-29.7	-1.0	nt	5.95*	0.00923	0.0201*	0.0298	0.00972*	?	0.00974
SMILES	MT stabilize HCS	Pf gametocyte	bCat nuc transl	WT yeast gro inh	KCC2 mod	KCC2 sec1	KCC2 bumet counter	KCC2 secondary2	HEK counter1	KCC2 retest ouab	HEK293 Tl flux2
Cc1ccc(S(=O)(=O)N2CCC(NC(=O)c3ccccc3)CC2)cc1	3.2	nt	-1.0	-8.4	-0.423	nt	nt	nt	nt	nt	nt
CC(Cc1cccs1)NC(=O)Nc1ccc(F)cc1 (stereo not given)	1.9	nt	nt	-3.5	-0.441	nt	nt	nt	nt	nt	nt
CCCCOc1ccc(-c2c(C#N)c(N)nc(SCC(N)=O)c2C#N)cc1	7.0	-12.0	4.6	19.6	-6.41*	0.00736	0.00664	0.032	0.00761	0.0168*	?
CCOC(=O)c1nc2c(=O)n(C)c(=O)n(C)c2n(C)c1=O	nt	2.3	nt	nt	nt	nt	nt	nt	nt	nt	nt
O=S(=O)(c1ccccc1)N1CCn2c(nc3ccccc32)C1	4.0	nt	nt	4.1	nt	0.00881	?	0.0341	0.00744	0.0183	0.0109
Cc1ccc(NC(=O)Cc2ccc(F)cc2)cc1	1.2	nt	-1.5	6.0	2.6*	0.00846	0.00602	0.0345	0.00376	0.0199	0.0112
COC(=O)C1C(=O)C2=C(CC1C)NC(C)=C(C(=O)OC(C)C)C2c1ccc(C)o1 (stereo not given)	1.0	nt	0.6	34.9	nt	0.0092	0.00541	0.0294	0.00707	0.0203	0.00924
Cc1ccc2c(c1)S/C(=C/c1ccc[n+](CCO)c1)N2C	2.0	1.3	2.3	37.3	0.167	nt	nt	nt	nt	nt	nt
COc1c(Cl)cc(Cl)cc1/C=C/C(=O)c1ccc(NC(=O)c2cccs2)cc1	3.0	-14.4	5.7	24.1	-0.678	nt	nt	nt	nt	nt	nt
Cc1nn(-c2ccccc2)nc1C(=O)Oc1cc(C(F)(F)F)nn1-c1ccccc1	nt	5.6	0.7	nt	0.0541	nt	nt	nt	nt	nt	nt
CCCN1C(=O)/C(=C/c2ccc3c(c2)OCO3)NC1=S	1.4	nt	-0.8	16.7	44.9*	0.0257*	0.071*	0.0353	0.092*	0.0602*	0.0219*
COc1ccc(NC(=O)c2cc3ccccc3o2)cc1	3.0	nt	-2.1	4.6	-1.48	nt	nt	nt	nt	nt	nt
O=C(CSc1nnc(SCc2cccc3ccccc23)s1)N/N=C/c1c[nH]c2ccccc12	8.6	-15.1	-0.5	-4.5	-3.92*	0.00573*	0.014*	0.0237*	0.0089*	0.0242*	?
